Reference: ChEMBL document CHEMBL1671680, “Pradimicin S, a highly soluble nonpeptidic small-size carbohydrate-binding antibiotic, is an anti-HIV drug lead for both microbicidal and systemic use” (Antimicrob Agents Chemother, 2010)
Active and inactive are the calls of the source. The rule behind the calls is not given here.

Tests used:
[1] = Binding affinity to HIV-1 3B gp120 assessed as dissociation rate constant after 6 mins by SPR analysis in presence of 10 mM CaCl2; set-up: species or system Human immunodeficiency virus 1
PBMC [2] = assay: Immunostimulatory activity against human PBMC assessed as PDGF production at 21 uM after 72 hrs; assay type: functional, cell-based
Method in brief: (§1)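 Unstimulated PBMCs and PHA-blasts from three donors, in three independent experiments, cultured with test compound at 20 μg/ml (21 or 22 μM). Supernatants collected after 72 h. The cytokine profile was read on a Bio-Plex 27-plex human cytokine bead immunoassay, using beads coupled to cytokine-specific monoclonal antibodies and run per the kit instructions.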

PBMC [3] = assay: Immunostimulatory activity against human PBMC assessed as suppression of IL-2 production at 22 uM after 72 hrs; assay type: functional; method in brief: as §1
[4] = tested on: Human immunodeficiency virus 2; assay: Antiviral activity against X4 tropic HIV-2 BV-5061 W infected in human PBMC assessed as inhibition of viral replication […] by ELISA; assay type: functional, organism-based; conditions: Human immunodeficiency virus 2, BV-5061
Method in brief: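 PHA-stimulated (2 μg/ml, 3 days) donor PBMC blasts seeded at 0.5 × 10^6 cells/well with compound dilutions in RPMI 1640 + 10% FCS + IL-2 (25 U/ml); virus added at 250 pg p24 or p27/ml final; supernatant p24 (HIV-1) or p27 (HIV-2) antigen measured by ELISA at day 12; EC50 from antigen reduction.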

PBMC [5] = assay: Immunostimulatory activity against human PBMC assessed as MCP-1 production at 21 uM after 72 hrs; assay type: functional, cell-based; method in brief: as §1
PBMC [6] = assay: Immunostimulatory activity against human PBMC assessed as suppression of G-CSF production at 22 uM after 72 hrs; assay type: functional; method in brief: as §1
[7] = tested on: Human immunodeficiency virus 1; assay: Antiviral activity against R5 tropic HIV-1 clade B isolate US2 infected in human PBMC assessed as inhibition of viral replication […] by ELISA; assay type: functional, organism-based; conditions: Human immunodeficiency virus 1, clade B isolate US2
Method in brief: (§2)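 PBMCs from healthy donors were stimulated with PHA (2 μg/ml) for 3 days, then seeded at 0.5 × 10^6 cells/well in RPMI 1640 with 10% FCS, IL-2 (25 U/ml) and compound. Virus was added at a final 250 pg p24/ml. Supernatant was taken at day 12 for p24 antigen ELISA.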

PBMC [8] = assay: Immunostimulatory activity against human PBMC assessed as IL1-beta production at 22 uM after 72 hrs; assay type: functional, cell-based; method in brief: as §1
PBMC [9] = assay: Immunostimulatory activity against human PBMC assessed as IL-13 production at 22 uM after 72 hrs; assay type: functional, cell-based; method in brief: as §1
[10] = tested on: Human immunodeficiency virus 1; assay: Ratio of EC90 to EC50 for R5 tropic HIV-1 clade F isolate BZ163 infected in human PBMC; assay type: functional
Method in brief: (§3)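 PBMCs from healthy donors were PHA-stimulated (2 μg/ml, 3 days, 37°C), then seeded at 0.5 × 10^6 per well with compound dilutions in RPMI 1640 with 10% FCS and IL-2 (25 U/ml). Virus was added at 250 pg p24 or p27/ml final. On day 12, supernatant HIV-1 p24 or HIV-2 p27 was measured by ELISA, giving EC50 and EC90.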

[11] = Binding affinity to HIV-1 3B gp120 after 6 mins by SPR analysis in presence of 10 mM CaCl2; set-up: species or system Human immunodeficiency virus 1
[12] = Cytotoxicity against human U87 cells after 3 to 4 days; assay type: cell-based, U-87MG ATCC
Method in brief: (§4)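 Cells seeded at 20,000–75,000 per well with compound dilutions, incubated 3–4 days at 37°C, and counted on a Coulter particle counter; CC50 is the concentration inhibiting proliferation by 50%.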

PBMC [13] = assay: Immunostimulatory activity against human PBMC assessed as suppression of G-CSF production at 21 uM after 72 hrs; assay type: functional; method in brief: as §1
PBMC [14] = assay: Immunostimulatory activity against human PBMC assessed as IL-6 production at 21 uM after 72 hrs; assay type: functional, cell-based; method in brief: as §1
PBMC [15] = assay: Immunostimulatory activity against human PBMC assessed as IL-9 production at 22 uM after 72 hrs; assay type: functional, cell-based; method in brief: as §1
PBMC [16] = assay: Immunostimulatory activity against human PBMC assessed as suppression of IL-9 production at 21 uM after 72 hrs; assay type: functional; method in brief: as §1
PBMC [17] = assay: Immunostimulatory activity against human PBMC assessed as VEGF production at 21 uM after 72 hrs; assay type: functional, cell-based; method in brief: as §1
PBMC [18] = assay: Immunostimulatory activity against human PBMC assessed as MIP-1beta production at 21 uM after 72 hrs; assay type: functional, cell-based; method in brief: as §1
[19] = Binding affinity to HIV-1 HXB2 gp41 after 6 mins by SPR analysis in presence of 10 mM CaCl2; set-up: species or system Human immunodeficiency virus 1
[20] = tested on: Human immunodeficiency virus 1; assay: Antiviral activity against X4 tropic HIV-1 Bal infected in human PBMC assessed as inhibition of viral replication […] by ELISA; assay type: functional, organism-based; conditions: Human immunodeficiency virus 1, Bal; method in brief: as §2
[21] = Cytotoxicity against human Molt4 cells after 3 to 4 days; assay type: cell-based; conditions: MOLT-4 cells; method in brief: as §4
[22] = tested on: Human immunodeficiency virus 1; assay: Antiviral activity against HIV-1 3B infected in human C8166 cells assessed as inhibition of virus-induced cytopathicity after 3 to 4 days by microscopic analysis; assay type: functional, organism-based; conditions: Human immunodeficiency virus 1, 3B
Method in brief: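 CEM or C8166 cells at 5 × 10^5/ml infected with HIV-1 at 100 CCID50 per ml, then mixed 1:1 with compound dilutions and held at 37°C for 3–4 days. Giant cells were counted microscopically at ×100 against untreated infected cultures. EC50 is the concentration cutting syncytium formation by 50%.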

[23] = Cytotoxicity against human PBMC cells after 3 to 4 days; assay type: cell-based
PBMC [24] = assay: Immunostimulatory activity against human PBMC assessed as IL-9 production at 21 uM after 72 hrs; assay type: functional, cell-based; method in brief: as §1
[25] = Binding affinity to HIV-1 HXB2 gp41 assessed as dissociation rate constant after 6 mins by SPR analysis in presence of 10 mM CaCl2; set-up: species or system Human immunodeficiency virus 1
PBMC [26] = assay: Immunostimulatory activity against human PBMC assessed as IL-12 production at 21 uM after 72 hrs; assay type: functional, cell-based; method in brief: as §1
[27] = tested on: Human immunodeficiency virus 1; assay: Antiviral activity against R5 tropic HIV-1 clade F isolate BZ163 infected in human PBMC assessed as inhibition of viral replication after 12 days by ELISA; conditions: Human immunodeficiency virus 1, clade F isolate BZ163, 12 days
[28] = tested on: Human immunodeficiency virus 1; assay: Binding affinity to HIV-1 HXB2 gp41 assessed as association rate constant after 6 mins by SPR analysis in presence of 10 mM CaCl2
PBMC [29] = assay: Immunostimulatory activity against human PBMC assessed as IL-12 production at 22 uM after 72 hrs; assay type: functional, cell-based; method in brief: as §1
PBMC [30] = assay: Immunostimulatory activity against human PBMC assessed as IL-13 production at 21 uM after 72 hrs; assay type: functional, cell-based; method in brief: as §1
[31] = tested on: Human immunodeficiency virus 1; assay: Ratio of EC90 to EC50 for R5 tropic HIV-1 clade C isolate ETH2220 infected in human PBMC; assay type: functional; method in brief: as §3
PBMC [32] = assay: Immunostimulatory activity against human PBMC assessed as suppression of IL-15 production at 21 uM after 72 hrs; assay type: functional; method in brief: as §1
[33] = tested on: Human immunodeficiency virus 1; assay: Binding affinity to HIV-1 3B gp120 assessed as association rate constant after 6 mins by SPR analysis in presence of 10 mM CaCl2

Compound	Kd [1]	Activity (PBMC [2])	fold change (FC) (PBMC [3])	EC50 [4]	Activity (PBMC [5])	fold change (FC) (PBMC [6])	EC50 [7]	Activity (PBMC [8])	Activity (PBMC [9])	Ratio [10]	Kd [11]	CC50 [12]	fold change (FC) (PBMC [13])	Activity (PBMC [14])	Activity (PBMC [15])	fold change (FC) (PBMC [16])	Activity (PBMC [17])	Activity (PBMC [18])	Kd [19]	EC50 [20]	further results
CN[C@@H]1[C@H](O[C@@H]2OC[C@@H](O)[C@H](O)[C@H]2O)[C@@H](O)[C@H](O[C@H]2c3cc(C)c(C(=O)N[C@H](C)C(=O)O)c(O)c3-c3c(cc4c(c3O)C(=O)c3cc(OC)cc(O)c3C4=O)[C@@H]2O)O[C@@H]1C [PRADIMICIN A]	6.1 ×10⁻³ /s	inactive	4	4.3 µM	inactive	2	6 µM	inactive	inactive	2	0.41 µM	> 50 µM	2	inactive	inactive	2	inactive	inactive	14.9 µM	2.2 µM	CC50 [21]: > 50 µM; EC50 [22]: 2.6 µM; CC50 [23]: > 50 µM; Activity (PBMC [24]): inactive; Kd [25]: 2.91 ×10⁻² /s; Activity (PBMC [26]): inactive; EC50 [27]: 8 µM; Ka [28]: 1.96 ×10³ /M/s; Activity (PBMC [29]): inactive; Activity (PBMC [30]): inactive; Ratio [31]: 2; fold change (FC) (PBMC [32]): 2; Ka [33]: 1.49 ×10⁴ /M/s
CN[C@@H]1[C@H](O[C@@H]2O[C@H](CO)[C@@H](O)[C@H](OS(=O)(=O)O)[C@H]2O)[C@@H](O)[C@H](O[C@H]2c3cc(C)c(C(=O)N[C@H](C)C(=O)O)c(O)c3-c3c(cc4c(c3O)C(=O)c3cc(OC)cc(O)c3C4=O)[C@@H]2O)O[C@@H]1C [PRADIMICIN S]	5.11 ×10⁻³ /s	inactive	4	3.1 µM	inactive	2	11 µM	inactive	inactive	2	0.4 µM	> 230 µM	2	inactive	inactive	2	inactive	inactive	9.93 µM	5.3 µM	CC50 [21]: > 230 µM; EC50 [22]: 5.1 µM; CC50 [23]: > 230 µM; Activity (PBMC [24]): inactive; Kd [25]: 2.71 ×10⁻² /s; Activity (PBMC [26]): inactive; EC50 [27]: 17 µM; Ka [28]: 2.73 ×10³ /M/s; Activity (PBMC [29]): inactive; Activity (PBMC [30]): inactive; Ratio [31]: 2; fold change (FC) (PBMC [32]): 2; Ka [33]: 1.27 ×10⁴ /M/s
